Experimental data from PubChem BioAssay.
Results filed as inconclusive are left out.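 How the source made its calls, unless noted: active means viability increase at or above a cutoff of the median across tested compounds plus 3 SD (cut at about 8.5% in these data, passing the limit was not always enough); inconclusive means some gains above the cutoff, reason not given; inactive means the rest.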

Tests used:
[1] = S. cerevisiae growth inhibition in permissive medium (OD615), pilot counter-assay for S. cerevisiae lifespan shortening project, permissive growth control (AID 705;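 active means growth inhibition above 25% in both replicates, a cutoff set 3 SD above the mean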); conditions: OD615, 24 h, at 10 µM, hits give high values
Method in brief: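 System: Engineered DeaD yeast | Buffer or medium: SC raffinose/galactose permissive medium | Incubation: Cells pre-grown 4 h, then 24 h compound exposure, 30 °C humidified | Measured by: Absorbance (optical density) at 615 nm | Read-out: Reduction in yeast growth (OD615)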

[2] = S. cerevisiae growth inhibition in restrictive medium, OD615, pilot screen, restrictive growth control, yeast lifespan reduction project (AID 706;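 active means growth inhibition above a set limit, 3 SD over mean compound inhibition, in both replicates, cut at about 43% in these data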;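 further: modified DeaD lifespan yeast strain shifted to restrictive glucose medium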); conditions: OD615, 48 h, at 10 µM, hits give high values
Method in brief: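 Material: modified S. cerevisiae; Medium: glucose-based CSMM-D restrictive medium; Compound dosing: one concentration, 10 µM final, 0.25% DMSO; Incubation: 48 h compound exposure at 30 °C; Measured by: OD615.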

[3] = doxorubicin toxicity protection in MRP-1 cells – H69AR cells, CellTiter-Glo, duplicate, MRP-1 activator project, pilot screen (AID 807); conditions: H69AR viability with doxorubicin, CellTiter-Glo luminescence; at 10 µM; hits give high values;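 further: compound pretreatment 18-22 h then 72 h combined with doxorubicin; 0% = doxorubicin alone and 100% = vehicle without doxorubicin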
[4] = viability of HCT116 without oncogenic beta-catenin – human colon tumor cells, pilot screen (AID 823;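 active means cell viability at or below a set limit in both duplicate runs, the limit being the all-compound median minus 4 SD, cut at about 23% in these data, passing the limit was not always enough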;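 further: 0% = wells killed by 20 µM Hyamine and 100% = untreated DMSO cell wells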); conditions: HCT116 beta-catenin knockout viability, CellTiter-Glo, 60 h; at 10 µM; hits give low values
[5] = viability of PTEN-null HCT116 cells – cell-based, HCT116 clonal line, CellTiter-Glo, pilot screen (AID 824;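 active means viability at or below 27.92% in each of two runs, the all-compound median minus 4 SD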;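 further: 0% = 20 µM Hyamine control and 100% = vehicle cell control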); conditions: HCT116 PTEN-deleted viability, 60 h, at 10 µM, hits give low values
[6] = RAM pathway blockade in budding yeast – dse1pr::URA3 reporter, 5-FOA selection, pilot screen (AID 869;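 active means inhibition over a set limit, the all-compound mean plus 3 SD, in both replicate runs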;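 further: 0% = DMSO wells with no growth and 100% = 10 µM 1-NA-PP1 with full growth; RAM network block rescues cells from 5-FOA so hits raise OD615 growth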); conditions: S. cerevisiae dse1pr::URA3 5-FOA growth, OD615, 2 d; at 10 µM; hits give high values; strain carries analog-sensitive mutant Cbk1 kinase
[7] = RAM signaling pathway blockade in yeast – S. cerevisiae, Pdr1DBD-CYC8 efflux-inhibited sensitized strain, primary screen (AID 1298;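 active means RAM network inhibition above 8.4% in each of two replicates, 3 SD over the compound average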;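 further: 0% = DMSO untreated cells without growth and 100% = 10 µM 1-NA-PP1 full growth; higher means more yeast growth rescued from 5-FOA killing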); conditions: S. cerevisiae cbk1-as DSE1-URA3 strain, 5-FOA growth OD615, 2 d; at 50 µM; hits give high values

Cc1cc(-c2ccco2)n(CC(=O)NCCN(C)C)n1
inactive: growth inhibition [1] -3.33% | growth inhibition [2] 1.02% | viability increase [3] -0.48% | viability [4] 98.8% | viability [5] 94.5% | inhibition [6] 2.31% | RAM network inhibition [7] 0.37%

CCCCNC(=O)c1ccc2nc(-c3ccco3)c(-c3ccco3)nc2c1
inactive: growth inhibition [1] -4.73% | growth inhibition [2] -6.49% | viability increase [3] -1.69% | viability [4] 104% | viability [5] 97.5% | inhibition [6] 1.85% | RAM network inhibition [7] 1.63%

CCn1c(SCC(=O)Nc2ccccc2C(=O)OC)nc2c1c(=O)n(C)c(=O)n2C
inactive: growth inhibition [1] -6.03% | growth inhibition [2] -4.93% | viability increase [3] -3.55% | viability [4] 92% | viability [5] 86.6% | inhibition [6] 3.68% | RAM network inhibition [7] 5.2%

O=C1c2ccccc2NC(c2ccc3c(c2)OCCO3)N1c1ccc2c(c1)OCCO2 (centres undefined)
inactive: growth inhibition [1] -5.15% | growth inhibition [2] 6.69% | viability increase [3] -2.17% | viability [4] 90.5% | viability [5] 79.5% | inhibition [6] 0.615% | RAM network inhibition [7] 0.98%

CCCN1CCN(C(=O)Cn2ncc3ccccc32)CC1
inactive: growth inhibition [1] -12.4% | growth inhibition [2] -16.9% | viability increase [3] -2.31% | viability [4] 100% | viability [5] 98.2% | inhibition [6] 1.26% | RAM network inhibition [7] 3.84%

Cc1nc2ccc(S(=O)(=O)NC(C(=O)NCc3ccco3)C(C)C)cc2s1 (centres undefined)
inactive: growth inhibition [1] -6.93% | growth inhibition [2] -0.665% | viability increase [3] -2.43% | viability [4] 101% | viability [5] 101% | inhibition [6] 0.895% | RAM network inhibition [7] -0.06%

CCOC(=O)N1CCN(C(=O)NC23CC4CC(CC(C4)C2)C3)CC1
inactive: growth inhibition [1] -2.78% | growth inhibition [2] -5.79% | viability increase [3] -2.4% | viability [4] 95.7% | viability [5] 92.1% | inhibition [6] 2.83% | RAM network inhibition [7] 3.57%

O=C(Nc1nccs1)c1ccc(Cl)s1
inactive: growth inhibition [1] -0.705% | growth inhibition [2] 4.79% | viability increase [3] 1.01% | viability [4] 96.3% | viability [5] 94.9% | inhibition [6] -0.025% | RAM network inhibition [7] -1.54%

c1ccc(Nc2nc3ccccc3n3cnnc23)cc1
inactive: growth inhibition [1] -1.27% | growth inhibition [2] 10.2% | viability increase [3] -5.23% | viability [4] 86.1% | viability [5] 84.6% | inhibition [6] 2.09% | RAM network inhibition [7] -0.58%

CCC(=O)NCc1nc2ccccc2n1Cc1ccccc1F
inactive: growth inhibition [1] -7.37% | growth inhibition [2] -27% | viability increase [3] -0.04% | viability [4] 99.1% | viability [5] 99.2% | inhibition [6] 0.885% | RAM network inhibition [7] 2.45%

CC(=O)c1ccc(OCCCC(=O)NCC(c2ccco2)N(C)C)cc1 (centres undefined)
inactive: growth inhibition [1] 4.54% | growth inhibition [2] -0.015% | viability increase [3] -4.73% | viability [4] 68.9% | viability [5] 85.3% | inhibition [6] 0.755% | RAM network inhibition [7] 1.98%

CC(Oc1ccc(Cl)cc1Cl)c1nc(-c2ccccn2)no1 (centres undefined)
inactive: growth inhibition [1] -3.06% | growth inhibition [2] 5.3% | viability increase [3] 1.23% | viability [4] 99.1% | viability [5] 87.7% | inhibition [6] 0.375% | RAM network inhibition [7] 2.34%

COc1ccc(CC(=O)Nc2c3c(nn2C(C)(C)C)CS(=O)C3)cc1 (centres undefined)
inactive: growth inhibition [1] -13.6% | growth inhibition [2] -4.57% | viability increase [3] -0.14% | viability [4] 109% | viability [5] 101% | inhibition [6] 1.24% | RAM network inhibition [7] 0.63%

COc1ccc(CNC(=O)c2cc(C3CC3)on2)cc1
inactive: growth inhibition [1] -3.07% | growth inhibition [2] 6.49% | viability increase [3] -1.95% | viability [4] 94.3% | viability [5] 95.5% | inhibition [6] -0.84% | RAM network inhibition [7] -2.3%

CCCCN(C)c1nc(-c2ccco2)c2c(c1C#N)CC(C)(C)OC2
inactive: growth inhibition [1] -9.48% | growth inhibition [2] 0.09% | viability increase [3] -4.56% | viability [4] 96.3% | viability [5] 98.3% | inhibition [6] 1.63% | RAM network inhibition [7] -0.79%

COc1ccc(C(=O)Nc2cc(-c3nn4c(C)nnc4s3)ccc2C)cc1
inactive: growth inhibition [1] 8.96% | growth inhibition [2] 33.2% | viability increase [3] -5.02% | viability [4] 98.3% | viability [5] 88.2% | inhibition [6] 1.27% | RAM network inhibition [7] 2.75%

O=C(c1ccccc1)c1ccc2nc(N3CCN(C(=O)c4ccco4)CC3)c3nncn3c2c1
inactive: growth inhibition [1] -3.47% | growth inhibition [2] 11.3% | viability increase [3] -3.94% | viability [4] 65.3% | viability [5] 72.7% | inhibition [6] 2.05% | RAM network inhibition [7] -0.16%

CN1CCN(C(=O)c2ccc3c(c2)N(Cc2cccc(Cl)c2)C(=O)c2ccccc2S3=O)CC1 (centres undefined)
inactive: growth inhibition [1] -4.92% | growth inhibition [2] -10.7% | viability increase [3] -3.66% | viability [4] 102% | viability [5] 99.1% | inhibition [6] 0.63% | RAM network inhibition [7] 6.41%

COc1ccc(C(=O)c2coc3ccc(O)c(CN(C)C)c23)cc1
inactive: growth inhibition [1] -15% | growth inhibition [2] -11.6% | viability increase [3] -2.46% | viability [4] 84.4% | viability [5] 76.1% | inhibition [6] 0.74% | RAM network inhibition [7] -1.93%

COc1ccccc1NC(=O)CSc1nc2ncccc2[nH]1
inactive: growth inhibition [1] -4.5% | growth inhibition [2] 17.8% | viability increase [3] -1.01% | viability [4] 101% | viability [5] 98.2% | inhibition [6] 0.975% | RAM network inhibition [7] 3.83%

Cc1nn(C)c(C)c1S(=O)(=O)N(CC(=O)NCc1cccs1)c1ccc(C(C)C)cc1
inactive: growth inhibition [1] -16.9% | growth inhibition [2] -13.5% | viability increase [3] -3.06% | viability [4] 99% | viability [5] 87.5% | inhibition [6] 2.2% | RAM network inhibition [7] 8.44%

CCc1ccc(-c2nc(CN3CCCC(C(=O)O)C3)c(C)o2)cc1 (centres undefined)
inactive: growth inhibition [1] 2.06% | growth inhibition [2] -4.83% | viability increase [3] 1.14% | viability [4] 97.6% | viability [5] 101% | inhibition [6] -0.145% | RAM network inhibition [7] 2.81%

Cc1ccc(-n2nnc3c(=O)n(CC(=O)N4CCOCC4)cnc32)cc1
inactive: growth inhibition [1] -0.37% | growth inhibition [2] 0.95% | viability increase [3] -1.94% | viability [4] 101% | viability [5] 94.2% | inhibition [6] 1.23% | RAM network inhibition [7] 3.05%

COc1ccc(S(=O)(=O)N2CC(C)N(S(=O)(=O)c3ccc(OC)cc3)CC2C)cc1 (centres undefined)
inactive: growth inhibition [1] -4.74% | growth inhibition [2] 0.035% | viability increase [3] -2.77% | viability [4] 93.2% | viability [5] 102% | inhibition [6] 1.73% | RAM network inhibition [7] 5.94%

COC(=O)C1C(O)=C(C(C)=N)C(=O)CC1(C)C (centres undefined)
inactive: growth inhibition [1] -3.89% | growth inhibition [2] 2.82% | viability increase [3] -0.83% | viability [4] 98.1% | viability [5] 90.8% | inhibition [6] -0.755% | RAM network inhibition [7] 1.67%

Cc1cc(C(=O)NCC2CCCO2)n(-c2ccccc2)n1 (centres undefined)
inactive: growth inhibition [1] -0.68% | growth inhibition [2] -2.33% | viability increase [3] -1.22% | viability [4] 100% | viability [5] 103% | inhibition [6] 0.28% | RAM network inhibition [7] 2.07%

Cc1cc(NC(=O)CSc2cn(CCNC(=O)c3ccccc3)c3ccccc23)no1
inactive: growth inhibition [1] -3.29% | growth inhibition [2] -0.585% | viability increase [3] -0.97% | viability [4] 88.1% | viability [5] 88.7% | inhibition [6] 3.04% | RAM network inhibition [7] 6.89%
